{"source": "paper PMC8927994", "about": "(iScience, 2022)", "key": {"[1]": {"tested_on": "mouse peritoneal macrophages (PMs)", "assay": "Imiquimod-induced inflammation in peritoneal macrophages", "assay_type": "cell-based"}, "PTP1B": {"target": "T1, PTP1B (Homo sapiens, UniProt P18031)", "T1 sequence (P18031 1-435)": "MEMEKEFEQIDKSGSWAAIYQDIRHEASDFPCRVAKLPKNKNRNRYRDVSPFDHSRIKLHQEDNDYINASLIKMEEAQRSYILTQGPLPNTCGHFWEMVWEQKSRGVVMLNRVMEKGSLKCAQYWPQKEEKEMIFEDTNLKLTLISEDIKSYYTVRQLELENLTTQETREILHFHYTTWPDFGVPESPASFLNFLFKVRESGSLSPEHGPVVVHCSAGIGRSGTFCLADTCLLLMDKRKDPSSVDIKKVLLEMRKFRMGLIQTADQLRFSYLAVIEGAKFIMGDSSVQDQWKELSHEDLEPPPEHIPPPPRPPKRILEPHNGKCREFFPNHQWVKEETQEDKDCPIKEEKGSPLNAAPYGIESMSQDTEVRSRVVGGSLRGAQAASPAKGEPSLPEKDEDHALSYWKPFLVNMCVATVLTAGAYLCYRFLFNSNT", "assay": "PTP1B enzyme activity assay", "assay_type": "biochemical", "conditions": "read-out: IC50 PTP1B, DiFMUP substrate", "summary_of_the_method": "(§1)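 In-house expressed recombinant enzyme, purified by gel filtration, at the same conditions as the SHP2 assay but without IRS1 activating peptide. Test compound at 0.001–100 μM is preincubated with enzyme for 30–60 min at 25°C. DiFMUP is then added for 30 min at 25°C, and the reaction is quenched with bpV(Phen). Fluorescence is read at ex 340/em 450 nm, and IC50 comes from the dose-response curve.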"}, "SHP1": {"target": "SHP1 (Homo sapiens, UniProt P29350)", "sequence (P29350 whole entry)": "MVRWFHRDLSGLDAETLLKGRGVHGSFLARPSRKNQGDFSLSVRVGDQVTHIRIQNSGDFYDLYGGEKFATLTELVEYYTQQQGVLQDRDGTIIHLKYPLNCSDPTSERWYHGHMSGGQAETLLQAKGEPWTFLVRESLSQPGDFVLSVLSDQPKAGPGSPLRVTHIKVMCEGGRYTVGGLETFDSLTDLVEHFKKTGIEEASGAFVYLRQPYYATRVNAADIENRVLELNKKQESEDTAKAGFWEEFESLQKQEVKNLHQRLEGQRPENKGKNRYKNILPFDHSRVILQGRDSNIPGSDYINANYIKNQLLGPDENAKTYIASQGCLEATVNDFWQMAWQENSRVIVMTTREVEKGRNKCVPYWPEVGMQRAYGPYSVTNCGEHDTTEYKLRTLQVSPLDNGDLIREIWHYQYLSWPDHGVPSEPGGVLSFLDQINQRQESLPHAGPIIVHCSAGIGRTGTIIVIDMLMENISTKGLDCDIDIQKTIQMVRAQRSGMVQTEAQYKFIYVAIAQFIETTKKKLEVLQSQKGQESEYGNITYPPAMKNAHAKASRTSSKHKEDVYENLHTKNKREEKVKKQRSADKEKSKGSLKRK", "assay": "SHP1 enzyme activity assay", "assay_type": "biochemical", "conditions": "read-out: IC50 SHP1, DiFMUP substrate", "summary_of_the_method": "as §1"}, "[2]": {"tested_on": "imiquimod-induced psoriasis model mice", "assay": "IMQ-induced psoriasis-like mouse model", "assay_type": "in vivo"}, "[3]": {"tested_on": "bone marrow-derived macrophages (BMDMs)", "assay": "Imiquimod-induced inflammation in bone marrow-derived macrophages", "assay_type": "cell-based, mouse"}, "SHP2 protein [4]": {"tested_on": "SHP2 protein", "conditions": "acute myeloid leukemia MV4;11 cells; ref Wang et al., 2021; cited from earlier work"}, "SHP2 protein [5]": {"tested_on": "SHP2 protein", "conditions": "esophageal cancer KYSE520 cells; ref Wang et al., 2021; cited from earlier work"}, "[6]": {"conditions": "10 μM pretreated 3 h, 5 μM IMQ 1 h"}}, "note": "Read-outs that look alike come from different tables or passages of the source."}
{"smiles": "CC1(N)CCN(c2cnc(-c3cccc(Cl)c3Cl)c(N)n2)CC1", "note": "[SHP099]", "values": [{"measurement": "phosphorylation levels of p-IKKα/β and p-p65 (western blot)", "setting": "[1]; [6]", "result": "inhibited the phosphorylation levels"}, {"measurement": "gene expression levels of inflammatory factors Il23a, Il22, Il6, Tnfα, Il1b, Ptgs2 (qPCR)", "setting": "[1]; pretreated 3 h, 5 μM IMQ 6 h", "result": "significantly alleviated"}, {"measurement": "IC50", "setting": "PTP1B", "result": "> 100", "unit": "µM"}, {"measurement": "IC50", "setting": "SHP1", "result": "> 100", "unit": "µM"}, {"measurement": "infiltration of inflammatory cells (HE staining of skin sections)", "setting": "[2]", "result": "significantly reduced"}, {"measurement": "proliferation of epidermal cells (HE staining of skin sections)", "setting": "[2]", "result": "effectively inhibit"}, {"measurement": "phosphorylation levels of p-IKKα/β and p-p65 (western blot)", "setting": "[3]; [6]", "result": "inhibited the phosphorylation levels"}, {"measurement": "gene expression levels of inflammatory factors Il23a, Il22, Il6, Tnfα, Il1b, Ptgs2 (qPCR)", "setting": "[3]; pretreated 3 h, 5 μM IMQ 6 h", "result": "significantly alleviated"}]}
{"smiles": "Cc1ncsc1-c1ccc([C@H](C)NC(=O)[C@@H]2C[C@@H](O)CN2C(=O)[C@@H](NC(=O)CCCCCCCCN2CCN(C(=O)CCC(=O)Nc3cccc(Sc4ncc(N5CCC(C)(N)CC5)nc4N)c3Cl)CC2)C(C)(C)C)cc1", "note": "[SHP2-D26]", "values": [{"measurement": "reduction of SHP2 protein levels", "setting": "SHP2 protein [4]", "result": "> 95", "unit": "%"}, {"measurement": "reduction of SHP2 protein levels", "setting": "SHP2 protein [5]", "result": "> 95", "unit": "%"}]}
